Experimental data published in ChEMBL document CHEMBL4387700, “A novel, potent, and orally bioavailable thiazole HCV NS5A inhibitor for the treatment of hepatitis C virus” (Eur J Med Chem, 2019).

How the values were obtained:
[1] = Volume of distribution at steady state in Sprague-Dawley rat at 1 mg/kg, iv by HPLC-MS/MS analysis; format: ADME, organism-based; settings: in vivo, read-out: Vdss
In short: (§1)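 Male Sprague-Dawley rats, 330–380 g, 9–10 weeks old, n = 3, jugular-cannulated 1 day ahead and fasted. Dosed iv 1.0 mg/kg or orally 5.0 mg/kg. Cannula blood was drawn at 0, 2, 5 (iv only), 15, 30 min and 1, 2, 4, 6, 8, 24 h. Plasma was assayed by HPLC-MS/MS, with non-compartmental analysis. The iv vehicle was DMA/propylene glycol (20/80, v/v).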

[2] = Volume of distribution at steady state in Beagle dog at 0.1 mg/kg, iv by HPLC-MS/MS analysis; format: ADME, organism-based, Canis lupus familiaris; settings: in vivo, read-out: Vdss
In short: (§2)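 Male Beagle dogs, 9–10 months old, n = 3, dosed iv 0.1 mg/kg or orally 0.5 mg/kg. Blood was drawn at 0, 2, 5 (iv only), 15, 30 min and 1, 2, 4, 6, 8, 24 h and kept on ice. Plasma was assayed by HPLC-MS/MS, with non-compartmental analysis. The iv formulation was a solution in DMA/propylene glycol (20/80, v/v).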

[3] = Half life in Sprague-Dawley rat at 5 mg/kg, po by HPLC-MS/MS analysis; format: ADME, organism-based; settings: in vivo; in short: as §1
[4] = Tmax in Sprague-Dawley rat at 5 mg/kg, po by HPLC-MS/MS analysis; format: ADME, organism-based; settings: in vivo; in short: as §1
[5] = Cmax in Sprague-Dawley rat at 5 mg/kg, po by HPLC-MS/MS analysis; format: ADME, organism-based; parameters: dose 5 mg/kg, route oral; settings: in vivo; in short: as §1
[6] = AUC in Beagle dog at 0.5 mg/kg, po by HPLC-MS/MS analysis; format: ADME, organism-based, Canis lupus familiaris; settings: in vivo; in short: as §2
[7] = AUC in Sprague-Dawley rat at 5 mg/kg, po by HPLC-MS/MS analysis; format: ADME, organism-based; settings: in vivo; in short: as §1
[8] = Plasma clearance in Sprague-Dawley rat at 1 mg/kg, iv by HPLC-MS/MS analysis; format: ADME, organism-based; in short: as §1
[9] = Cytotoxicity against human HuH7 cells assessed as reduction in cell viability by MTS assay; format: cell-based, Huh-7
In short: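 Viability of Huh-7 cells was read by MTS assay.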

[10] = target: T1, Nonstructural protein 5A (Hepatitis C virus) (UniProt Q5L478); assay: Potency index, ratio of daclatasvir EC50 to test compound EC50 for inhibition of NS5A in HCV genotype 1b infected in human HuH7 replicon cells; format: cell-based; settings: Hepatitis C virus subtype 1b
T1 sequence (whole entry): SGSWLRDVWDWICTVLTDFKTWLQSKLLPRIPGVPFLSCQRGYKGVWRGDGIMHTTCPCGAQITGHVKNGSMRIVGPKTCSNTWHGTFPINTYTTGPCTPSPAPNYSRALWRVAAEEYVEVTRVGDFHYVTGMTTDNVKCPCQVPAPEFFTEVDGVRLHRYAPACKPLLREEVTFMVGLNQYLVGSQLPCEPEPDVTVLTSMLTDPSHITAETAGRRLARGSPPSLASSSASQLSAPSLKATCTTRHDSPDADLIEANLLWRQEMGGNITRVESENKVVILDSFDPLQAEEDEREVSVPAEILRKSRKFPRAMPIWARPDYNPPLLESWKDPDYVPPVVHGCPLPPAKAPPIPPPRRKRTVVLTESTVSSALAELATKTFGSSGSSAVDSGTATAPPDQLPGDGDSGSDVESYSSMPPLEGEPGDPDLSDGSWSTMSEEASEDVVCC

[11] = Plasma clearance in Beagle dog at 0.1 mg/kg, iv by HPLC-MS/MS analysis; format: ADME, organism-based, Canis lupus familiaris; in short: as §2
[12] = Half life in Sprague-Dawley rat at 1 mg/kg, iv by HPLC-MS/MS analysis; format: ADME, organism-based; settings: in vivo; in short: as §1
[13] = Half life in Beagle dog at 0.1 mg/kg, iv by HPLC-MS/MS analysis; format: ADME, organism-based, Canis lupus familiaris; settings: in vivo; in short: as §2
[14] = AUC in Sprague-Dawley rat at 1 mg/kg, iv by HPLC-MS/MS analysis; format: ADME, organism-based; settings: in vivo; in short: as §1
[15] = AUC in Beagle dog at 0.1 mg/kg, iv by HPLC-MS/MS analysis; format: ADME, organism-based, Canis lupus familiaris; settings: in vivo; in short: as §2
[16] = Cmax in Beagle dog at 0.5 mg/kg, po by HPLC-MS/MS analysis; format: ADME, organism-based, Canis lupus familiaris; parameters: dose 0.5 mg/kg, route oral; settings: in vivo; in short: as §2
[17] = Tmax in Beagle dog at 0.5 mg/kg, po by HPLC-MS/MS analysis; format: ADME, organism-based, Canis lupus familiaris; settings: in vivo; in short: as §2
[18] = Half life in Beagle dog at 0.5 mg/kg, po by HPLC-MS/MS analysis; format: ADME, organism-based, Canis lupus familiaris; settings: in vivo; in short: as §2
[19] = Oral bioavailability in Sprague-Dawley rat at 5 mg/kg by HPLC-MS/MS analysis; format: ADME, organism-based; settings: in vivo; in short: as §1
[20] = Oral bioavailability in Beagle dog at 0.5 mg/kg by HPLC-MS/MS analysis; format: ADME, organism-based, Canis lupus familiaris; settings: in vivo; in short: as §2
[21] = Toxicity in Sprague-Dawley rat assessed as death at 1 mg/kg, iv; format: organism-based; settings: in vivo
In short: (§3)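 Male Sprague-Dawley rats, 330–380 g, 9–10 weeks old, n = 3, were quarantined 1 week and jugular-cannulated 1 day before dosing. They were fasted, then given a single intravenous (1.0 mg/kg; DMA/propylene glycol 20/80, v/v) or oral (5.0 mg/kg) dose. Deaths, body weight and clinical observations were monitored with blood sampling through 24 h.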

[22] = Toxicity in Beagle dog assessed as death at 0.1 mg/kg, iv; format: organism-based, Canis lupus familiaris; settings: in vivo
In short: (§4)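 Male Beagle dogs, 9–10 months old, n = 3, were given a single intravenous (0.1 mg/kg) or oral (0.5 mg/kg) dose. The intravenous solution was in DMA/propylene glycol (20/80, v/v). Dose volume was set by pre-dose body weight. Blood was sampled up to 24 h. Deaths, body weight and clinical observations were recorded during the pharmacokinetic study.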

[23] = Toxicity in Sprague-Dawley rat assessed as effect on body weight at 1 mg/kg, iv; format: organism-based; settings: in vivo; in short: as §3
[24] = Toxicity in Beagle dog assessed as effect on clinical observations at 0.5 mg/kg, po; format: organism-based, Canis lupus familiaris; settings: in vivo; in short: as §4
[25] = Toxicity in Beagle dog assessed as effect on body weight at 0.5 mg/kg, po; format: organism-based, Canis lupus familiaris; settings: in vivo; in short: as §4
[26] = Toxicity in Beagle dog assessed as death at 0.5 mg/kg, po; format: organism-based, Canis lupus familiaris; settings: in vivo; in short: as §4
[27] = Toxicity in Sprague-Dawley rat assessed as death at 5 mg/kg, po; format: organism-based; settings: in vivo; in short: as §3
[28] = Toxicity in Sprague-Dawley rat assessed as effect on body weight at 5 mg/kg, po; format: organism-based; settings: in vivo; in short: as §3
[29] = Toxicity in Sprague-Dawley rat assessed as effect on clinical observations at 5 mg/kg, po; format: organism-based; settings: in vivo; in short: as §3
[30] = Toxicity in Beagle dog assessed as effect on body weight at 0.1 mg/kg, iv; format: organism-based, Canis lupus familiaris; settings: in vivo; in short: as §4
[31] = Toxicity in Sprague-Dawley rat assessed as effect on clinical observations at 1 mg/kg, iv; format: organism-based; settings: in vivo; in short: as §3
[32] = Toxicity in Beagle dog assessed as effect on clinical observations at 0.1 mg/kg, iv; format: organism-based, Canis lupus familiaris; settings: in vivo; in short: as §4

In the case of `O=C(N[C@@H](C(=O)N1CCC[C@H]1c1ncc(-c2ccc(-c3ccc(-c4cnc([C@@H]5CCCN5C(=O)[C@H](NC(=O)C5CC5)c5ccccc5)s4)cc3)cc2)s1)c1ccccc1)C1CC1`, the Vd [1] is reported as 1.3 L/kg, the Vd [2] is reported as 1.6 L/kg and the half-life [3] is reported as 20.4 h. It also gave a Tmax [4] of 3.3 h, a Cmax [5] of 0.305 µg/mL and an AUC [6] of 1.62 µg·h/mL. It also gave an AUC [7] of 14.5 µg·h/mL, a clearance [8] of 0.066 L/h/kg and a CC50 [9] greater than 50 µM. For the same molecule, the Ratio EC50 [10] was 3, the clearance [11] was 0.078 L/h/kg and the half-life [12] was 18.3 h. The half-life [13] was 19.2 h, the AUC [14] was 16.3 µg·h/mL and the AUC [15] was 1.39 µg·h/mL. It also gave a Cmax [16] of 0.0949 µg/mL, a Tmax [17] of 2.5 h and a half-life [18] of 21.4 h. The bioavailability [19] was 22%, the bioavailability [20] was 23.3% and the Activity [21] was “Non-Toxic”. For the same molecule, the Activity [22] was “Non-Toxic”, the Activity [23] was “Non-Toxic” and the Activity [24] was “Non-Toxic”. The Activity [25] was “Non-Toxic”, the Activity [26] was “Non-Toxic” and the Activity [27] was “Non-Toxic”. For the same molecule, the Activity [28] was “Non-Toxic”, the Activity [29] was “Non-Toxic” and the Activity [30] was “Non-Toxic”. For the same molecule, the Activity [31] was “Non-Toxic” and the Activity [32] was “Non-Toxic”.
